According to paper PMC7703486 (Angewandte Chemie (International ed. in English), 2020):
Like-named read-outs stand apart in the source and are kept apart here.

Key:
CDK2/cyclin A = CDK2/cyclin A (Homo sapiens, UniProt P24941); test: Biochemical assay CDK2/cyclin A
CDK1/cyclin B = CDK1/cyclin B (Homo sapiens, UniProt P06493); test: Biochemical assay CDK1/cyclin B
CDK6 [1] = target: T1, CDK6 (Homo sapiens, UniProt Q00534); test: Immunoblot degradation in OVCAR8 cells, CDK6; format: cell-based; conditions: OVCAR8 cells (Figure S2)
T1 sequence (Q00534 whole entry): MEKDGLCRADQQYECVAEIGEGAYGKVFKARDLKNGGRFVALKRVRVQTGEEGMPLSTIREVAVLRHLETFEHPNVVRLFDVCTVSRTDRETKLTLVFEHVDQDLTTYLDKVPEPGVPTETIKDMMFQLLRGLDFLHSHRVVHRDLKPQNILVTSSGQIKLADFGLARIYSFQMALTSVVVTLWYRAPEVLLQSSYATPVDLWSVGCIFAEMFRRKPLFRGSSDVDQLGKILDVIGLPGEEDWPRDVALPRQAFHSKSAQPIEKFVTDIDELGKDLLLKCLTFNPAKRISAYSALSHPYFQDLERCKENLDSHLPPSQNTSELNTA

CDK5 [2] = target: T2, CDK5 (Homo sapiens, UniProt Q00535); test: Immunoblot degradation in Jurkat cells, CDK5; format: cell-based; conditions: 6 hours
T2 sequence (Q00535 whole entry): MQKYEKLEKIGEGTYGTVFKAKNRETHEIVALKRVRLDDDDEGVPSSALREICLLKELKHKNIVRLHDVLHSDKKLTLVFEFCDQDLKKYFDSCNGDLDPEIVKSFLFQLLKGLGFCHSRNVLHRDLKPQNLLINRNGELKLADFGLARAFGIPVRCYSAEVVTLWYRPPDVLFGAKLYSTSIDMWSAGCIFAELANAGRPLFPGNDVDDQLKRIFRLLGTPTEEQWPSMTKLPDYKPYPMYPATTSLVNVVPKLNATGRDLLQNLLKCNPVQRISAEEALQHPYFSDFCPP

CDK1 [3] = target: T3, CDK1 (Homo sapiens, UniProt P06493); test: Immunoblot degradation in Jurkat cells, CDK1; format: cell-based; conditions: 6 hours
T3 sequence (P06493 whole entry): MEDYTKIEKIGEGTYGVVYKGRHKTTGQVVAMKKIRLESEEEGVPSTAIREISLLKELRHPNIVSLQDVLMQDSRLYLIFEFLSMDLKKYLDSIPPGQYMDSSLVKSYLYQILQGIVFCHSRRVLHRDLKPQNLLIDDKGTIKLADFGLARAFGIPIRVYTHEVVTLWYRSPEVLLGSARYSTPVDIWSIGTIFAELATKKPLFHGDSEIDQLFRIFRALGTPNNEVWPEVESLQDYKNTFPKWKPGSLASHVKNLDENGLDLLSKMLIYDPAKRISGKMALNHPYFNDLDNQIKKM

CDK4 [4] = target: T4, CDK4 (Homo sapiens, UniProt P11802); test: Immunoblot degradation in OVCAR8 cells, CDK4; format: cell-based; conditions: OVCAR8 cells (Figure S2)
T4 sequence (P11802 whole entry): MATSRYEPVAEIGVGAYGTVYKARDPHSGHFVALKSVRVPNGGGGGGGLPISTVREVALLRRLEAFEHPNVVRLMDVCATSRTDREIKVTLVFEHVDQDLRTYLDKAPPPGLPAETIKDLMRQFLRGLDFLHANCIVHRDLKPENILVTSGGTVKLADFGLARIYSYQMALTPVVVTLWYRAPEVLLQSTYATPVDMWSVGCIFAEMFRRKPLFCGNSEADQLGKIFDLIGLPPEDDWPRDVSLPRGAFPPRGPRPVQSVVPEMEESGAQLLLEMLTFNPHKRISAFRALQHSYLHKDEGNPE

CDK7 = CDK7 (Homo sapiens, UniProt P50613); test: Immunoblot degradation in Jurkat cells, CDK7; format: cell-based; conditions: 6 hours
Chain of CDK7 (P50613 whole entry): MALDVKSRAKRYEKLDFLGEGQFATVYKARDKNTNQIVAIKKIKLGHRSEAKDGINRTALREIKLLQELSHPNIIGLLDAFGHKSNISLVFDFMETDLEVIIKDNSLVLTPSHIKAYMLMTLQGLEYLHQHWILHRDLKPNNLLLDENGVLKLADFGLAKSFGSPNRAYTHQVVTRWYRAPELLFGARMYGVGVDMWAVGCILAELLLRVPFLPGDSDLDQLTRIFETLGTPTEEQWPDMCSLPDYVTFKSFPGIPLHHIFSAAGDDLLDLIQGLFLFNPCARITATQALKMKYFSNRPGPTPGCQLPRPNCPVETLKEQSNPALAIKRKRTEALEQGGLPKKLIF

CDK9 = CDK9 (Homo sapiens, UniProt P50750); test: Immunoblot degradation in Jurkat cells, CDK9; format: cell-based; conditions: 6 hours
Chain of CDK9 (P50750 whole entry): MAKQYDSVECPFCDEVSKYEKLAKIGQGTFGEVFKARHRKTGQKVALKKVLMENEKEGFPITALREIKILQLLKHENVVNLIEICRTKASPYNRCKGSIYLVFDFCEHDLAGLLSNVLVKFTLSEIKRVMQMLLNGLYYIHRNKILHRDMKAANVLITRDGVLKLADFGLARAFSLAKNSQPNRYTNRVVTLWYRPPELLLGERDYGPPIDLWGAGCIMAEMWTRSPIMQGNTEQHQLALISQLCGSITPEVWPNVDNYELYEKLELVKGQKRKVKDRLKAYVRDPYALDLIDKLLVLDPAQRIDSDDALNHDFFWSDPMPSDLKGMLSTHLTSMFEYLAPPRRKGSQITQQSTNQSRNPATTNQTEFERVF

CDK4 [5] = target: T4, CDK4; test: Immunoblot degradation in Jurkat cells, CDK4; format: cell-based; conditions: 6 hours
CDK6 [6] = target: T1, CDK6; test: Immunoblot degradation in Jurkat cells, CDK6; format: cell-based; conditions: 6 hours
CDK2 [7] = target: T5, CDK2 (Homo sapiens, UniProt P24941); test: Immunoblot degradation in Jurkat cells, CDK2; format: cell-based; conditions: 6 hours
Procedure, shortened: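 Jurkat cells exposed 6 h to test compound, at 1 μM in the initial degrader screen and otherwise at the indicated concentrations, then CDK2 read by immunoblot. Cereblon dependence was checked with an analogue carrying a methylated glutarimide that cannot engage cereblon, under the same 6 h conditions.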

CDK4/cyclin D1 = CDK4/cyclin D1 (Homo sapiens, UniProt P11802); test: Biochemical assay CDK4/cyclin D1
Chain of CDK4/cyclin D1 (P11802 whole entry): as the sequence (P11802 whole entry) above
Chain of CDK4/cyclin D1 (P24385 whole entry partner): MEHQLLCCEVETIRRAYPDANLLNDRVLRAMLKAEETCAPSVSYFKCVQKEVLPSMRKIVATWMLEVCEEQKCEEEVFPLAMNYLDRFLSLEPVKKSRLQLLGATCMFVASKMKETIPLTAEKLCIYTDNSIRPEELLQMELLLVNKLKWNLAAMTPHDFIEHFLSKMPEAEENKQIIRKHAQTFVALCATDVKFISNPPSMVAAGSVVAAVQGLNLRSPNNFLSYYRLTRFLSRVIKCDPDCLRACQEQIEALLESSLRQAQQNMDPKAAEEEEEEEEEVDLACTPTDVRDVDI

CDK6/cyclin D1 = CDK6/cyclin D1 (Homo sapiens, UniProt Q00534); test: Biochemical assay CDK6/cyclin D1
Chain of CDK6/cyclin D1 (Q00534 whole entry): as the sequence (Q00534 whole entry) above
Chain of CDK6/cyclin D1 (P24385 whole entry partner): as the sequence (P24385 whole entry partner) above

CDK9/cyclin T1 = CDK9/cyclin T1 (Homo sapiens, UniProt P50750); test: Biochemical assay CDK9/cyclin T1
Chain of CDK9/cyclin T1 (P50750 whole entry): as the sequence (P50750 whole entry) above
Chain of CDK9/cyclin T1 (O60563 whole entry partner): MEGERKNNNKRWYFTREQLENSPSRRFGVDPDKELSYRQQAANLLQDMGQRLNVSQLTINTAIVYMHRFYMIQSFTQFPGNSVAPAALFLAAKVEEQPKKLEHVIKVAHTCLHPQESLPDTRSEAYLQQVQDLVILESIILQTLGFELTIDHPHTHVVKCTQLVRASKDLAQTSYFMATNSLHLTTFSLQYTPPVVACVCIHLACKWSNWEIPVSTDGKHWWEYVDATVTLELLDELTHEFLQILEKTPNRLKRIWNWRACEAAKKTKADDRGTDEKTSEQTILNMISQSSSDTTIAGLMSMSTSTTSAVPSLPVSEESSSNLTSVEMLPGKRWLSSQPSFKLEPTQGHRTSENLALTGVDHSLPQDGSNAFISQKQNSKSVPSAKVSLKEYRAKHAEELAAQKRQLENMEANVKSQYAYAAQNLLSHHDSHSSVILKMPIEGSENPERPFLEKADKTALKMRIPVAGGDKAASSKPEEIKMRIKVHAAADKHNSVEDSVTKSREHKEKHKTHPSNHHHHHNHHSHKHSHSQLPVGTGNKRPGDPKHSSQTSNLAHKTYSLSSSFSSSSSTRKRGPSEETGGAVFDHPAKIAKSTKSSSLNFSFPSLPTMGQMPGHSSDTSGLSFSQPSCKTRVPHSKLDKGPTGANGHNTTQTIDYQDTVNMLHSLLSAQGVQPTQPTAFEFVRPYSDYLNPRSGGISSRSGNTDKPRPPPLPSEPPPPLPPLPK

CDK7/cyclin H = CDK7/cyclin H (Homo sapiens, UniProt P50613); test: Biochemical assay CDK7/cyclin H
Chain of CDK7/cyclin H (P50613 whole entry): as the sequence (P50613 whole entry) above
Chain of CDK7/cyclin H (P51946 whole entry partner): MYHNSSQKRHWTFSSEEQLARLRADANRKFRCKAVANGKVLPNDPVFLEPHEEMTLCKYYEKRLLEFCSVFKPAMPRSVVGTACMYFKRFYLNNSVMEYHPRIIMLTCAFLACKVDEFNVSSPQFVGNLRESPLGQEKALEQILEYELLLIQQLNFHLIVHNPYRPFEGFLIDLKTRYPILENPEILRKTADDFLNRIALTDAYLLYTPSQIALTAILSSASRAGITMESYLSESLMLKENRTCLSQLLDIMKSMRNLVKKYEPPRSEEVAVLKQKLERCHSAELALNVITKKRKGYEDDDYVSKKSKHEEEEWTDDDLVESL

CDK5/p25 = CDK5/p25 (Homo sapiens, UniProt Q00535); test: Biochemical assay CDK5/p25
Chain of CDK5/p25 (Q00535 whole entry): as the sequence (Q00535 whole entry) above
Chain of CDK5/p25 (Q15078 99-307 partner limits assumed): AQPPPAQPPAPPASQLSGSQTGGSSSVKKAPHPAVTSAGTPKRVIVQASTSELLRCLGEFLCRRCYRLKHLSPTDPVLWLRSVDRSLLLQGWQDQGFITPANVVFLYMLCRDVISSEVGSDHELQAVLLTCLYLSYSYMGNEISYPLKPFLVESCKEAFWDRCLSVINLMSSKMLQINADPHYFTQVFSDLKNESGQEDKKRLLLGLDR

Aurora A [8] = target: T6, Aurora A (Homo sapiens, UniProt O14965); test: Degradation in OVCAR8 cells, Aurora A; format: cell-based; conditions: OVCAR8, same conditions (Figure S3)
T6 sequence (O14965 1-403): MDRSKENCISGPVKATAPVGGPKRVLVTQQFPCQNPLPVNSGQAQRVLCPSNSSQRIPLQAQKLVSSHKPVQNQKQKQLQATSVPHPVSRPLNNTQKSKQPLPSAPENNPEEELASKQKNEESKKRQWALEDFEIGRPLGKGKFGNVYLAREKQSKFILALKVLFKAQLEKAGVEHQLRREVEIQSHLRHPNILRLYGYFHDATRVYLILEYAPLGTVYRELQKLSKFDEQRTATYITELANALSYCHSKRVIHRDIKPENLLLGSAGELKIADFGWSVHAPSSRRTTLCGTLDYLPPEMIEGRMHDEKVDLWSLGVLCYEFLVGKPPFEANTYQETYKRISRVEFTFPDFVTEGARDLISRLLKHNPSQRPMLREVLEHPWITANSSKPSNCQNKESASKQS

Aurora A [9] = target: T6, Aurora A; test: Biochemical activity assay Aurora A
more than 400 kinases = test: KINOMEscan panel profiling; format: binding; conditions: 1 μM
RSK1 (RPS6KA1) = RSK1 (RPS6KA1) (Homo sapiens, UniProt Q15418); test: Pulse-chase SILAC MS proteomics in OVCAR8 cells, RSK1; format: cell-based; conditions: OVCAR8, 250 nM, 6 hours
CDK2 [10] = target: T5, CDK2; test: Immunoblot degradation in CRBN-null Jurkat cells, CDK2; format: cell-based; conditions: 6 hours
Procedure, shortened: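 Used to test whether degradation requires cereblon: CRBN-null Jurkat cells treated 6 h with test compound, then CDK2 levels read by immunoblot.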

CDK5 [11] = target: T2, CDK5; test: Immunoblot degradation in OVCAR8 cells, CDK5; format: cell-based; conditions: 6 hours
CDK5 [12] = target: T2, CDK5; test: Pulse-chase SILAC MS proteomics in OVCAR8 cells, CDK5; format: cell-based; conditions: OVCAR8, 250 nM, 6 hours
CDK2 [13] = target: T5, CDK2; test: Immunoblot degradation in OVCAR8 cells, CDK2; format: cell-based; conditions: 6 hours
STK33 = STK33 (Homo sapiens, UniProt Q9BYT3); test: Pulse-chase SILAC MS proteomics in OVCAR8 cells, STK33; format: cell-based; conditions: OVCAR8, 250 nM, 6 hours
JNK2 (MAPK9) = JNK2 (MAPK9) (Homo sapiens, UniProt P45984); test: Pulse-chase SILAC MS proteomics in OVCAR8 cells, JNK2; format: cell-based; conditions: OVCAR8, 250 nM, 6 hours
CDK1 [14] = target: T3, CDK1; test: Immunoblot degradation in OVCAR8 cells, CDK1; format: cell-based; conditions: 6 hours
CDK2 [15] = target: T5, CDK2; test: Pulse-chase SILAC MS proteomics in OVCAR8 cells, CDK2; format: cell-based; conditions: OVCAR8, 250 nM, 6 hours
OVCAR8 cells = test: Growth rate inhibition in OVCAR8 cells; format: cell-based
CRBN = CRBN (Homo sapiens, UniProt Q96SW2); test: Cellular CRBN engagement assay; format: cell-based
CDK2 [16] = target: T5, CDK2; test: KINOMEscan, CDK2; format: binding; conditions: 1 μM; only CDK with potent inhibition; CDK1 not in panel
Aurora A [17] = target: T6, Aurora A; test: Pulse-chase SILAC MS proteomics in OVCAR8 cells, Aurora A; format: cell-based; conditions: OVCAR8, 250 nM, 6 hours
[18] = read-out: CDK2/cyclin A IC50, Table 1, degraders, tested in duplicate
[19] = read-out: CDK1/cyclin B IC50, Table 1, degraders, tested in duplicate
[20] = read-out: CDK4 IC50, Table 2, w/cyclin D1, duplicate
[21] = read-out: CDK2 IC50, Table 2, w/cyclin A, duplicate
[22] = read-out: CDK6 IC50, Table 2, w/cyclin D1, duplicate
[23] = read-out: CDK1 IC50, Table 2, w/cyclin B, duplicate
[24] = read-out: CDK5 IC50, Table 2, w/p25, duplicate

Chain of CDK1/cyclin B (P06493 whole entry): as the sequence (P06493 whole entry) above
Chain of CDK1/cyclin B (P14635 whole entry partner): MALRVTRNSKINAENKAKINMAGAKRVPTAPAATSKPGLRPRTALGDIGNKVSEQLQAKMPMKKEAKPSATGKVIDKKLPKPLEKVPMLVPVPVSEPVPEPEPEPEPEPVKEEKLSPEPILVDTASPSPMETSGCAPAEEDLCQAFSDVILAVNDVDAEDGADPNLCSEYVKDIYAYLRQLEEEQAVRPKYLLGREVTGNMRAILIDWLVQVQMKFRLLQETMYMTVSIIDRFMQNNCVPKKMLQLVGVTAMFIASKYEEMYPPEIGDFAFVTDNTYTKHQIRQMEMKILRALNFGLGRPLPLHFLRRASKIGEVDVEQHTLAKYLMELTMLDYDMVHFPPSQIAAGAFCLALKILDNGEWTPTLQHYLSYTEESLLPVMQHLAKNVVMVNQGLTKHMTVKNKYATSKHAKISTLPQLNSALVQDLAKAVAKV

NC(=O)c1c(F)cccc1Nc1nc(NC2CCN(S(=O)(=O)CCNC(=O)CCOCCOCCOCCOCCOc3cccc4c3C(=O)N(C3CCC(=O)NC3=O)C4=O)CC2)ncc1Br (stereo not drawn) [TMX-1111]
IC50 (CDK2/cyclin A; [18]): 6.4 nM | IC50 (CDK1/cyclin B; [19]): 9.5 nM

NC(=O)c1c(F)cccc1Nc1nc(NC2CCN(S(=O)(=O)CCNC(=O)CCOCCOCCOc3cccc4c3C(=O)N(C3CCC(=O)NC3=O)C4=O)CC2)ncc1Br (stereo not drawn) [TMX-1128]
IC50 (CDK2/cyclin A; [18]): 4.9 nM | IC50 (CDK1/cyclin B; [19]): 11.6 nM

NC(=O)c1c(F)cccc1Nc1nc(NC2CCN(S(=O)(=O)CCNC(=O)CCOCCOCCOCCOCCOCCOCCOCCOCCOc3cccc4c3C(=O)N(C3CCC(=O)NC3=O)C4=O)CC2)ncc1Br (stereo not drawn) [TMX-1146]
IC50 (CDK2/cyclin A; [18]): 7.3 nM | IC50 (CDK1/cyclin B; [19]): 15.5 nM

NC(=O)c1c(F)cccc1Nc1nc(NC2CCN(S(=O)(=O)CCNC(=O)CCCCCCCCOc3cccc4c3C(=O)N(C3CCC(=O)NC3=O)C4=O)CC2)ncc1Br (stereo not drawn) [TMX-1160]
CDK6 degradation (CDK6 [1]): not degraded | CDK5 degradation (CDK5 [2]; immunoblot (Figure 2B)): potently degraded | IC50 (CDK2/cyclin A; [18]): 28.7 nM | CDK1 degradation (CDK1 [3]; 1 μM): no CDK1 degradation was observed | CDK4 degradation (CDK4 [4]): not degraded | CDK7 degradation (CDK7; immunoblot (Figure 2B)): not degraded | CDK9 degradation (CDK9; immunoblot (Figure 2B)): not degraded | CDK4 degradation (CDK4 [5]; immunoblot (Figure 2B)): potently degraded | IC50 (CDK1/cyclin B; [19]): 8.5 nM | CDK6 degradation (CDK6 [6]; immunoblot (Figure 2B)): potently degraded | CDK2 degradation (CDK2 [7]; 1 μM): induced CDK2 degradation

NC(=O)c1c(F)cccc1Nc1nc(NC2CCN(S(=O)(=O)CCNC(=O)CCCCCCCOc3cccc4c3C(=O)N(C3CCC(=O)NC3=O)C4=O)CC2)ncc1Br (stereo not drawn) [TMX-1162]
IC50 (CDK2/cyclin A; [18]): 17.1 nM | CDK1 degradation (CDK1 [3]; 1 μM): no CDK1 degradation was observed | IC50 (CDK1/cyclin B; [19]): 8.5 nM | CDK2 degradation (CDK2 [7]; 1 μM): induced CDK2 degradation

NC(=O)c1c(F)cccc1Nc1nc(NC2CCN(S(=O)(=O)CCNC(=O)CCCCCOc3cccc4c3C(=O)N(C3CCC(=O)NC3=O)C4=O)CC2)ncc1Br (stereo not drawn) [TMX-1169]
IC50 (CDK2/cyclin A; [18]): 20.5 nM | IC50 (CDK1/cyclin B; [19]): 31 nM

CS(=O)(=O)N1CCC(Nc2ncc(Br)c(Nc3cccc(F)c3C(N)=O)n2)CC1 [TMX-2039]
enzymatic IC50 CDK4 (CDK4/cyclin D1; Figure 1): low nanomolar | enzymatic IC50 CDK2 (CDK2/cyclin A; Figure 1): low nanomolar | enzymatic IC50 CDK6 (CDK6/cyclin D1; Figure 1): low nanomolar | enzymatic IC50 CDK1 (CDK1/cyclin B; Figure 1): low nanomolar | enzymatic IC50 CDK9 (CDK9/cyclin T1; Figure 1): low nanomolar | enzymatic IC50 CDK7 (CDK7/cyclin H; Figure 1): low nanomolar

NC(=O)c1c(F)cccc1Nc1nc(Nc2ccc(S(=O)(=O)NCCOCCOCCOCCOCCNc3cccc4c3C(=O)N(C3CCC(=O)NC3=O)C4=O)cc2)ncc1Br (stereo not drawn) [TMX-2138]
IC50 (CDK4/cyclin D1; read-out: CDK4/cyclin D1 IC50, Table 3, duplicate): 901 nM | IC50 (CDK2/cyclin A; read-out: CDK2/cyclin A IC50, Table 3, duplicate): 10.9 nM | IC50 (CDK6/cyclin D1; read-out: CDK6/cyclin D1 IC50, Table 3, duplicate): 465 nM | IC50 (CDK1/cyclin B; read-out: CDK1/cyclin B IC50, Table 3, duplicate): 8.7 nM | IC50 (CDK9/cyclin T1; read-out: CDK9/cyclin T1 IC50, Table 3, duplicate): 25.7 nM | IC50 (CDK5/p25; read-out: CDK5/p25 IC50, Table 3, duplicate): 7 nM | IC50 (CDK7/cyclin H; read-out: CDK7/cyclin H IC50, Table 3, duplicate): 286 nM

Cc1cc(S(=O)(=O)NCCOCCOCCOCCOCCNc2cccc3c2C(=O)N(C2CCC(=O)NC2=O)C3=O)ccc1Nc1ncc(Br)c(Nc2cccc(F)c2C(N)=O)n1 (stereo not drawn) [TMX-2172]
concentration needed to achieve observable Aurora A degradation (Aurora A [8]): 5 µM | IC50 (Aurora A [9]): 205 nM | number of kinases with >99% inhibition compared to DMSO (more than 400 kinases): 14 | degree of degradation of RSK1 (RPS6KA1) (proteomics) (RSK1 (RPS6KA1)): relatively weak | IC50 (CDK4/cyclin D1): 7390 nM | CDK5 degradation (CDK5 [2]; immunoblot (Figure 3A)): retained the ability to degrade CDK5 | IC50 (CDK2/cyclin A): 6.5 nM | CDK1 degradation (CDK1 [3]; 250 nM): not affected | IC50 (CDK6/cyclin D1): 2220 nM | CDK2 degradation (CDK2 [10]): no CDK2 degradation was detected | CDK7 degradation (CDK7; 250 nM, immunoblot): not affected | CDK5 degradation (CDK5 [11]): degraded in a dose dependent manner | CDK5 degradation (proteomics) (CDK5 [12]): effectively degraded | CDK9 degradation (CDK9; 250 nM, immunoblot): not affected | CDK4 degradation (CDK4 [5]; 250 nM, immunoblot): not affected | CDK2 degradation (CDK2 [13]): degraded in a dose dependent manner | degree of degradation of STK33 (proteomics) (STK33): relatively weak | IC50 (CDK1/cyclin B): 20.3 nM | degree of degradation of JNK2 (MAPK9) (proteomics) (JNK2 (MAPK9)): relatively weak | CDK1 degradation (CDK1 [14]): remained intact | IC50 (CDK9/cyclin T1): 2640 nM | CDK2 degradation (proteomics) (CDK2 [15]): effectively degraded | IC50 (CDK5/p25): 6.8 nM | IC50 (CDK7/cyclin H): 2620 nM | growth rate inhibitory effect (OVCAR8 cells): strong growth rate inhibitory effects | growth rate inhibitory potency relative to non-degrading control ZXH-7035 (OVCAR8 cells; 72 hours): approximately 8.5 fold | IC50 (CRBN): 46.9 nM | CDK6 degradation (CDK6 [6]; 250 nM, immunoblot): not affected | CDK2 inhibition in KINOMEscan (CDK2 [16]): potent inhibition | CDK2 degradation (CDK2 [7]; 250 nM): induced CDK2 degradation | Aurora A degradation (proteomics) (Aurora A [17]): effectively degraded

Cc1cc(S(N)(=O)=O)ccc1Nc1ncc(Br)c(Nc2cccc(F)c2C(N)=O)n1 [TMX-3010]
IC50 (CDK4/cyclin D1; [20]): 135 nM | discrimination for inhibiting CDK1, CDK2, and CDK5 over CDK4 and CDK6 (CDK2/cyclin A; benchmarked to CDK2 IC50 value): hundred-fold | IC50 (CDK2/cyclin A; [21]): 0.7 nM | IC50 (CDK6/cyclin D1; [22]): 84.1 nM | IC50 (CDK1/cyclin B; [23]): 1.2 nM | IC50 (CDK5/p25; [24]): 0.9 nM

NC(=O)c1c(F)cccc1Nc1nc(Nc2ccc(S(N)(=O)=O)cc2)ncc1Br [TMX-3013]
IC50 (CDK4/cyclin D1; [20]): 24.5 nM | IC50 (CDK2/cyclin A; [21]): < 0.5 nM | IC50 (CDK6/cyclin D1; [22]): 15.6 nM | IC50 (CDK1/cyclin B; [23]): 0.9 nM | IC50 (CDK5/p25; [24]): 0.5 nM
